Yeast lifespan up = extends the lifespan of yeast. S. cerevisiae growth with nicotinamide, OD615; deaD strain in restrictive glucose medium. inhibition of the nicotinamide effect, % at 10 µM. hit rate 0.68% among 130,000;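 active means inhibition above a set limit, placed 3 SD over the median of all compounds, cut at about 26% in these data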;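 further: 0% = nicotinamide-treated wells and 100% = cells grown without nicotinamide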
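Test system: DeaD-strain S. cerevisiae / Buffer or medium: restrictive glucose medium / Also added: nicotinamide 1.5 mM / Doses: one concentration, 10 µM, DMSO 0.25% / Schedule: 48 h at 30 °C / Signal: OD615 measurement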
SDO1 yeast rescue = sdo1-depleted yeast growth rescue; z-score at 10 µM; hit rate 0.21% among 140,000; S. cerevisiae sdo1-depleted JHY4D growth rescue, OD600 30 h; active compounds read high; pdr5 snq2 efflux-pump mutant strain;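 active means z-score above 3 at both the 24 hr and the 30 hr optical density reads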;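 further: z-score against mean and SD of all compound wells on the same plate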
Yeast growth inh = reduces growth of yeast BB579 in restrictive medium; inhibition, % at 10 µM; hit rate 0.51% among 140,000; S. cerevisiae BB579 growth, OD615, 48 h; AID 804;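 active means inhibition above a set limit, 3 SD over the mean compound inhibition, cut at about 44% in these data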
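Assay system: S. cerevisiae DeaD strain BB579 yeast. Medium: CSMM-D restrictive synthetic medium containing dextrose (glucose). Times: 4 h cell preincubation, 48 h compound exposure, 30 °C humidified. Signal: OD615 turbidity measurement. Benchmarks: positive control amphotericin B 10 µg/mL.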
RAM inhibit = inhibitors of the yeast RAM network. S. cerevisiae dse1pr::URA3 reporter, 5-FOA growth OD615, 2 d; analog-sensitive cbk1-as2 kinase mutant strain. hit rate 1.8% among 190,000. inhibition, % at 50 µM;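 active means inhibition above a set limit, 3 SD over mean compound inhibition, cut at about 8.4% in these data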;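 further: 0% = DMSO-only wells with no growth and 100% = 10 µM 1-NA-PP1 full growth; inhibition rescues growth on 5-FOA so higher OD means more RAM inhibition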
* marks the source's active call; other numbers are inactive results; nt = no result shown. Sampled rows, rich in hits. Any-hit rate of the full collection: about 2.7%.

SMILES	Yeast lifespan up	SDO1 yeast rescue	Yeast growth inh	RAM inhibit
O=C(CCN1C(=O)/C(=C/c2ccccc2)SC1=S)NNC(=O)c1ccncc1	nt	nt	nt	8.8*
O=c1c(-c2ccc(Cl)cc2)[n+]([O-])c2ccccc2n1OCc1ccccn1	45*	-0.36	-41	1
O=C1c2ccc3c4c(ccc(c24)C(=O)N1NC(=O)C(F)(F)F)CC3	-5	0.17	54*	1
CCCOC(=O)c1cccc(NC(=O)COc2ccc([N+](=O)[O-])cc2)c1	-3	0.02	-8	10*
COc1ccc(CCNc2nc(-c3ccco3)cc(C(F)(F)F)n2)cc1OC	-8	-0.27	14	10*
Cc1ccc(-n2ncc3c(=O)n(CC(=O)N4CCN(c5ccccc5)CC4)cnc32)cc1C	nt	nt	nt	5
Cn1nc(-c2ccccc2)c(CN2CCN(c3ncccn3)CC2)c1Cl	nt	nt	nt	0
Cc1ccc(S(=O)(=O)N2CCN(C(=O)c3ccccc3)CC2)c(C)c1NS(C)(=O)=O	nt	nt	nt	0
CCOC(=O)c1cccc(NC(=O)C(C)N2C(=O)c3ccccc3C2=O)c1 (stereo not drawn)	-6	0.63	-55	2
COc1ccccc1OCCOc1ccc(C(=O)c2ccccc2)cc1	-6	0.17	-11	10.0*
O=S(=O)(c1ccc(S(=O)(=O)N(Cc2cccs2)CC2CCCO2)cc1)N1CCCCC1 (stereo not drawn)	-7	0.85	-50	1
N#Cc1cc(C(=O)c2cc(F)ccc2O)cn(-c2nccs2)c1=O	41*	-0.69	-28	1
COc1c(Cl)cnn(-c2ccc(Cl)c(Cl)c2)c1=O	nt	nt	nt	1
Cc1ccc(NC2=C(Cl)C(=O)OC2NC(=O)c2ccccc2)cc1 (stereo not drawn)	nt	1.4	-14	9.3*
CCOC(=O)COc1cc([N+](=O)[O-])cc2cccnc12	nt	nt	nt	2
C1CCC(Nc2nc3nonc3nc2N2CCSCC2)C1	nt	nt	nt	0
Nc1ccc(-c2nc3ccc(C(=O)O)cc3s2)cc1	-3	0.11	-12	9.1*
CC(=O)Oc1ccccc1C1C[C@]2(C)CC(=O)NC2N1C(C)=O (stereo partly drawn)	nt	nt	nt	1
CCN(Cc1ccccc1)C(c1cccc(C#N)c1)c1nnnn1C(C)(C)C (stereo not drawn)	-7	-0.63	-55	3
CCC(=O)N(Cc1ccco1)c1nc(-c2ccc(OC)cc2)cs1	nt	-0.32	-48	10.0*
O=C(O)CCSc1nnc(COc2cccc3ccccc23)n1-c1cccc(Cl)c1	nt	nt	nt	3
CCOC(=O)COc1ccccc1/C=C\[N+](=O)[O-]	44*	-0.9	35	-1
CN(C)S(=O)(=O)c1ccc(C(=O)OCC(=O)c2ccc(OC(F)F)cc2OC(F)F)cc1	-8	-0.58	-73	11*
O=C(O)CNC(=S)N(Cc1ccccc1)Cc1cccs1	nt	nt	nt	2
COc1ccc(CCN(Cc2nc(-c3ccccc3)no2)Cc2nc(-c3ccccc3)no2)cc1OC	8	-0.19	-45	9.0*
SMILES	Yeast lifespan up	SDO1 yeast rescue	Yeast growth inh	RAM inhibit
CCCSC1=N/C(=C\c2ccc3c(c2)OCO3)C(=O)S1	-18	0.88	-62	10*
C(=C\c1nc(N2CCCCCC2)c2ccccc2n1)/c1ccccc1	-7	-2.5	74*	-1
CCCSC1=N/C(=C\c2ccsc2)C(=O)S1	-13	-0.34	-41	4
CCOc1ccc(N/C(SC)=C(/C#N)C(N)=O)cc1	-10	1.3	-21	0
CCCC/C(C)=N/NC(=O)Nc1ccccc1	-22	0.03	-45	1
COCCOC(=O)c1c(C)oc2ccc(OC(=O)c3ccc4c(c3)OCO4)cc12	-12	0.02	-37	10*
CCOC(=O)Cc1csc(NC(=S)NC(=O)c2ccccc2)n1	-3	-1.6	-31	3
CCN(CC)S(=O)(=O)c1ccc(N2CCCC2)c(NS(=O)(=O)c2ccc(F)cc2)c1	9	-0.77	-7	9.8*
CCc1cc(=O)oc2cc(C)c(CN3CCCC(C)C3)c(O)c12 (stereo not drawn)	30*	-0.49	-35	0
Cc1ccc(/C(N)=N/OC(=O)c2ccc(Cl)cc2Cl)cc1	-11	-1.8	99*	2
CC1(C)CC(=O)C(N=Nc2cc3c(cc2[N+](=O)[O-])OCCO3)=C(O)C1	nt	nt	nt	9.5*
